Measurements taken from ChEMBL document CHEMBL1800061 (J Med Chem, 2010).
The source made the active and inactive calls. No cut-off for these calls is given here.

Experiments:
[1] = target: Tyrosine-protein kinase SYK (Homo sapiens) (UniProt P43405); assay: Inhibition of SYK assessed as residual enzyme activity at 10 uM
[2] = system: Mus musculus; assay: AUC (0 to infinity) in mouse at 10 mg/kg, po; format: ADME, organism-based, Plasma; set-up: time infinity, dose 10 mg/kg, route oral; conditions: in vivo
Summary of the method: (§1)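 Mice given 10 mg/kg by the ip, iv or oral route. Plasma levels were measured at 8 time points, with 3 animals per route for po and iv. Parameters came from a noncompartmental model. AUCINF was extrapolated to infinity, and bioavailability was calculated from AUCINF. The terminal slope used 3 points.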

[3] = target: Mitogen-activated protein kinase 14 (Homo sapiens) (UniProt Q16539); assay: Inhibition of p38alpha MAPK assessed as residual enzyme activity at 10 uM
Chain of Mitogen-activated protein kinase 14 (Homo sapiens) (Q16539 whole entry): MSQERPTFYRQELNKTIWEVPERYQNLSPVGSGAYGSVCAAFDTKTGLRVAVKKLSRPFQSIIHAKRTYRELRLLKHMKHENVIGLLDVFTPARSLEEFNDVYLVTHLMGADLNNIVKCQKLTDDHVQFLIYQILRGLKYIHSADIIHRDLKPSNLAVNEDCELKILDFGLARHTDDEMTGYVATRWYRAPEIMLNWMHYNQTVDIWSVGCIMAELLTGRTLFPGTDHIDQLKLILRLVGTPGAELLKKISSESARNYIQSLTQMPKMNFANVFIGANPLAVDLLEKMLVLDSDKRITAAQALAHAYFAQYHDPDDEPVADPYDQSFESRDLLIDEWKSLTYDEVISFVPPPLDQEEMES

[4] = system: Mus musculus; assay: Inhibition of cyclin-dependent kinase substrate RB phosphorylation at Thr 821 in HCT116 xenografted nude BALB/c mouse at 25 mg/kg/day, po measured after 14 days by immunostaining and […] relative to control; format: organism-based; set-up: route oral; conditions: in vivo, 336 h
Summary of the method: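 HCT116 cells (5 × 10^6) were injected subcutaneously into the flank of female nu/nu-BALB/c nude mice. Mice were randomized at 100-200 mm3 and dosed daily by oral gavage for 14 days (vehicle 28% PEG300/5% dimethylacetamide/10% HPB cyclodextrin in water). Tumors were formalin-fixed and paraffin-embedded for Rb pSer807/811 or pThr821 immunohistochemistry (citrate pH 6.0 microwave retrieval), scoring >1000 cells per section. Student's t test.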

[5] = system: Mus musculus; assay: Inhibition of cyclin-dependent kinase substrate […] phosphorylation at Ser5 in nude BALB/c mouse PBMC at 25 mg/kg, po measured after 6 hrs by immunostaining and flow cytometric analysis; format: functional
Summary of the method: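 Female nu/nu-BALB/c athymic nude mice (7 weeks old) given a single oral gavage dose in 28% PEG300/5% dimethylacetamide/10% HPB cyclodextrin in water. PBMC were isolated from cardiac blood after red-cell lysis, then fixed, permeabilized and stained with primary antibodies (1:100, 1 h, RT) and an Alexa Fluor 488 secondary (1:200, 1 h). Read-out was flow cytometry; n=4 (n=3 at 100 mg/kg).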

[6] = system: MCF7; assay: Induction of apoptosis in human MCF7 cells assessed as increase in sub-G1 population at 1 to 10 umol/L after 24 hrs by […] staining based flow cytometric analysis; format: functional, cell-based
[7] = target: Cyclin-dependent kinase 6 (Homo sapiens) (UniProt Q00534); assay: Inhibition of CDK6-mediated phosphorylation of RB protein in human HCT116 cells after 4 hrs by immunoblotting analysis; format: cell-based; conditions: HCT-116
Chain of Cyclin-dependent kinase 6 (Homo sapiens) (Q00534 whole entry): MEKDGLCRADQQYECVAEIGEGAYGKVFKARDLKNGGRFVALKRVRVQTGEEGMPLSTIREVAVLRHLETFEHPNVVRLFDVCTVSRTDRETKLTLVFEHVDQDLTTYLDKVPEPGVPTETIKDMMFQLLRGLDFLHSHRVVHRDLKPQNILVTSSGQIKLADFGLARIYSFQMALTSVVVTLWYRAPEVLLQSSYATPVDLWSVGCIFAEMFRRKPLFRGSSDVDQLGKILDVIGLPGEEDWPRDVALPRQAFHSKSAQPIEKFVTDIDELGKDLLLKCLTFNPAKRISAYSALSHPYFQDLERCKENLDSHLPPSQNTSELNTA
Summary of the method: (§2)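 HCT116 colon cancer cells were kept in DMEM with 10% FCS. Cells (8×10^5) were plated, dosed 24 h later, and exposed for 4 or 24 h. Whole-cell lysates were made in RIPA buffer with phosphatase and protease inhibitor cocktails and normalised by BCA protein assay. They were immunoblotted for phospho-sites, total proteins and cyclins.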

[8] = system: MCF7; assay: Cell cycle arrest in human MCF7 cells assessed as reduction in cells at G1 phase at 1 to 10 umol/L after 24 hrs by propidium iodide staining based flow cytometric analysis; format: functional
[9] = target: T1, Mitogen-activated protein kinase 1 (Homo sapiens, UniProt P28482); assay: Inhibition of ERK2 at 0.1 uM
T1 sequence (P28482 whole entry): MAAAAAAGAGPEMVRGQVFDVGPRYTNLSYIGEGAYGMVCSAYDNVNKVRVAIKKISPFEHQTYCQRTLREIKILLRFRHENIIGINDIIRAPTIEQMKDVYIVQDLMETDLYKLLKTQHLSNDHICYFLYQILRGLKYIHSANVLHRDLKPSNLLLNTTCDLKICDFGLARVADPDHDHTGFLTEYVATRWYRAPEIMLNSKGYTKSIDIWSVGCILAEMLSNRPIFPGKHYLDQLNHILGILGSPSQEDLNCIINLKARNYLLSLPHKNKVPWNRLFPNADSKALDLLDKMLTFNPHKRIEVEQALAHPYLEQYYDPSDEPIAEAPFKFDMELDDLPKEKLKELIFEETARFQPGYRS

[10] = target: T1, Mitogen-activated protein kinase 1; assay: Inhibition of ERK2 assessed as residual enzyme activity at 10 uM
[11] = target: Ribosomal protein S6 kinase beta-1 (Homo sapiens) (UniProt P23443); assay: Inhibition of S6K1 assessed as residual enzyme activity at 10 uM
[12] = target: Cyclin-dependent kinase 1 (Homo sapiens) (UniProt P06493); assay: Inhibition of CDK1-mediated phosphorylation of PP1a at Thr320 in human HCT116 cells after 4 hrs by immunoblotting analysis; format: cell-based; conditions: HCT-116; summary of the method: as §2
[13] = system: HCT-116; assay: Antiproliferative activity against human HCT116 cells after 72 hrs by sulforhodamine B assay; format: functional; conditions: HCT-116, 72 h
Summary of the method: (§3)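 Cell lines were grown in DMEM with 10% FCS and treated with increasing concentrations for 72 h. Growth was read by sulforhodamine B staining and GI50 was derived. Values are means of at least three replicates with SD.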

[14] = target: Cyclin-T1/Cyclin-dependent-like kinase 5 (Homo sapiens, UniProt O60563+Q00535); assay: Inhibition of CDK5/cyclinT assessed as amount of ATP released by luciferase activity based PKLight assay; format: protein-complex assay
Chain of Cyclin-T1/Cyclin-dependent-like kinase 5 (Q00535 whole entry): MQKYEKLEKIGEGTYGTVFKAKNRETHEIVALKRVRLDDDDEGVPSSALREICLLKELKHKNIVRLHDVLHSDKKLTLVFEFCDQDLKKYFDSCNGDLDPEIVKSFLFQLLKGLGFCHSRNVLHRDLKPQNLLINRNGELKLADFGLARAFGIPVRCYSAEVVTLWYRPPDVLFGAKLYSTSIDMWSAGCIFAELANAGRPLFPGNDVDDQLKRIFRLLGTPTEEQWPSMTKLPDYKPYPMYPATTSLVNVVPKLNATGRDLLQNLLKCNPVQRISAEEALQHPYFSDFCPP
Chain of Cyclin-T1/Cyclin-dependent-like kinase 5 (O60563 whole entry): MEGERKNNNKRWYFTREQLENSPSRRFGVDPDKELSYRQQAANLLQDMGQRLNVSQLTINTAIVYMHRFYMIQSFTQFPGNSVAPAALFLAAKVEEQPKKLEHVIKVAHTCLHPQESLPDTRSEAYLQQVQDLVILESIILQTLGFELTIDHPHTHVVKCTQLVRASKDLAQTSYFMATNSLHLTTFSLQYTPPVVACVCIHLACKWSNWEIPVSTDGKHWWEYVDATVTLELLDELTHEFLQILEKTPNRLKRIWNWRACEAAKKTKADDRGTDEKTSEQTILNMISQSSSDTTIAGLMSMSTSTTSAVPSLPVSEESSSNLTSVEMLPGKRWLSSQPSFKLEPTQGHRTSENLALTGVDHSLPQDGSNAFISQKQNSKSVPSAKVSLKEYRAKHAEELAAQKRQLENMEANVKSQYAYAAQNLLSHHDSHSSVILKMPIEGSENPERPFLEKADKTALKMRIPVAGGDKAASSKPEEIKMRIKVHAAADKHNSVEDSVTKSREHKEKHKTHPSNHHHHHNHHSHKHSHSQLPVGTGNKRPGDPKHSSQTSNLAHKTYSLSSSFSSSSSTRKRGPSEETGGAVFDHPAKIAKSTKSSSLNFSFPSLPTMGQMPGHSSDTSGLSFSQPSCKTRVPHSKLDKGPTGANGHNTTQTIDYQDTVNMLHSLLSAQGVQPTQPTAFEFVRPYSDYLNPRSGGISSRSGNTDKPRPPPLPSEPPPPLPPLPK

[15] = target: Serine/threonine-protein kinase PAK 5 (Homo sapiens) (UniProt Q9P286); assay: Inhibition of PAK5 assessed as residual enzyme activity at 10 uM
[16] = Clearance in mouse at 10 mg/kg, iv; format: ADME, organism-based; set-up: dose 10 mg/kg, route intravenous; conditions: in vivo; summary of the method: as §1
[17] = target: Cyclin-dependent kinase 9 (Homo sapiens) (UniProt P50750); assay: Inhibition of CDK9-mediated phosphorylation of RB protein in human HCT116 cells after 4 hrs by immunoblotting analysis; format: cell-based; conditions: HCT-116; summary of the method: as §2
[18] = target: Mitogen-activated protein kinase 3 (Homo sapiens, UniProt P27361); assay: Inhibition of ERK1 assessed as residual enzyme activity at 10 uM
[19] = system: SAOS-2; assay: Antiproliferative activity against human Saos2 cells after 72 hrs by sulforhodamine B assay; format: functional; conditions: SAOS-2, 72 h; summary of the method: as §3
[20] = target: Tyrosine-protein kinase Yes (Homo sapiens) (UniProt P07947); assay: Inhibition of YES1 assessed as residual enzyme activity at 10 uM
Chain of Tyrosine-protein kinase Yes (Homo sapiens) (P07947 2-543 limits assumed): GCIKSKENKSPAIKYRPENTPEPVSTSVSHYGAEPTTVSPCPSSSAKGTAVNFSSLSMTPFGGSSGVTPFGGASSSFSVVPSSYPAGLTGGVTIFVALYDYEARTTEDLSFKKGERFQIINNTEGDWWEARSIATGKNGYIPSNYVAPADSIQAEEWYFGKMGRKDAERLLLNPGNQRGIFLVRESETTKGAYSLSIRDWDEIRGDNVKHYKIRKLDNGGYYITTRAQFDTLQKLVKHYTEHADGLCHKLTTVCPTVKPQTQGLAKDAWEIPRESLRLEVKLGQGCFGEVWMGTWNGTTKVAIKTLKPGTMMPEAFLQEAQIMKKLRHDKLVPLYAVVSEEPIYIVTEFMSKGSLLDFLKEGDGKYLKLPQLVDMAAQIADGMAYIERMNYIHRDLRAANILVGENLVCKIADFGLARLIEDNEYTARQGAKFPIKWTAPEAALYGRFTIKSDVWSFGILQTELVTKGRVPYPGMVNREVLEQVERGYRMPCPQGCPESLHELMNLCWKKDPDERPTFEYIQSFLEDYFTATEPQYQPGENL

[21] = system: SK-OV-3; assay: Antiproliferative activity against human SKOV3 cells after 72 hrs by sulforhodamine B assay; format: functional; conditions: SK-OV-3, 72 h; summary of the method: as §3
[22] = target: Ephrin type-A receptor 2 (Homo sapiens) (UniProt P29317); assay: Inhibition of EPH A2 assessed as residual enzyme activity at 10 uM
Chain of Ephrin type-A receptor 2 (Homo sapiens) (P29317 whole entry, looked up): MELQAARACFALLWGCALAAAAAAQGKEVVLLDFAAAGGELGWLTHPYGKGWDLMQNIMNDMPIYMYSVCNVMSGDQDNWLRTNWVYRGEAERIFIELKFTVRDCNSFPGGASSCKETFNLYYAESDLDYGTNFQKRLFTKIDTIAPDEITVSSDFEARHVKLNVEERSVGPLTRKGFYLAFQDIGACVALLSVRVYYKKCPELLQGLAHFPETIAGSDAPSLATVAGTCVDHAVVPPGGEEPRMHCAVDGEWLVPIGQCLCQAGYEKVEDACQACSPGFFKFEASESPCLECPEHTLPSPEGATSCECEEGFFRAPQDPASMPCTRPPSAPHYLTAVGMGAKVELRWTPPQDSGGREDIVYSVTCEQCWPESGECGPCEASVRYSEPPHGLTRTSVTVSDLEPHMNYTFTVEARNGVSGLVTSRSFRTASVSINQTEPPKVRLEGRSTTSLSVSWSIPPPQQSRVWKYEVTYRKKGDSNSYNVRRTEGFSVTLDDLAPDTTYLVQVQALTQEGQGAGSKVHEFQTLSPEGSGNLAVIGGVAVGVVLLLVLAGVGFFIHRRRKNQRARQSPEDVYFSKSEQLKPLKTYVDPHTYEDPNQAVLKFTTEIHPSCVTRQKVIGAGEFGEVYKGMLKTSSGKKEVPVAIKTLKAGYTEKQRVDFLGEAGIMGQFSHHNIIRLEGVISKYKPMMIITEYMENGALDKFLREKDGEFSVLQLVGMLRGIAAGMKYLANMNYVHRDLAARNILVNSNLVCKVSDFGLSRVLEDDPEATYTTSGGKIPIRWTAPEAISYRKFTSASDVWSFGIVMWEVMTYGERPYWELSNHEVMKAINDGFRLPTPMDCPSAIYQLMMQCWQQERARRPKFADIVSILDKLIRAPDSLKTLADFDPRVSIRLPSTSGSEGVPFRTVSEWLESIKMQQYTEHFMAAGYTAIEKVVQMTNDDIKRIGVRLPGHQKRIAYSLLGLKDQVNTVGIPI

[23] = target: 5'-AMP-activated protein kinase subunit beta-1 (Homo sapiens) (UniProt Q9Y478); assay: Inhibition of AMPK assessed as residual enzyme activity at 10 uM
Chain of 5'-AMP-activated protein kinase subunit beta-1 (Homo sapiens) (Q9Y478 whole entry): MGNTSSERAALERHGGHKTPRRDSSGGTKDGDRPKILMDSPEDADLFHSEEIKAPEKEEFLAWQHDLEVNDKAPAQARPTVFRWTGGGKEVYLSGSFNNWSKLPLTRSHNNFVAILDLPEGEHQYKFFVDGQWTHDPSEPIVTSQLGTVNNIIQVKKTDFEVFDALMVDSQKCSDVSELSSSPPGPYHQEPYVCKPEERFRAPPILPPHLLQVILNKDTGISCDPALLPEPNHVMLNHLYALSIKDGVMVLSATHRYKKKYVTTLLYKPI

[24] = target: Calcium/calmodulin-dependent protein kinase kinase 2 (Homo sapiens, UniProt Q96RR4); assay: Inhibition of CAMKKbeta at 0.1 uM
Chain of Calcium/calmodulin-dependent protein kinase kinase 2 (Q96RR4 2-588 limits assumed): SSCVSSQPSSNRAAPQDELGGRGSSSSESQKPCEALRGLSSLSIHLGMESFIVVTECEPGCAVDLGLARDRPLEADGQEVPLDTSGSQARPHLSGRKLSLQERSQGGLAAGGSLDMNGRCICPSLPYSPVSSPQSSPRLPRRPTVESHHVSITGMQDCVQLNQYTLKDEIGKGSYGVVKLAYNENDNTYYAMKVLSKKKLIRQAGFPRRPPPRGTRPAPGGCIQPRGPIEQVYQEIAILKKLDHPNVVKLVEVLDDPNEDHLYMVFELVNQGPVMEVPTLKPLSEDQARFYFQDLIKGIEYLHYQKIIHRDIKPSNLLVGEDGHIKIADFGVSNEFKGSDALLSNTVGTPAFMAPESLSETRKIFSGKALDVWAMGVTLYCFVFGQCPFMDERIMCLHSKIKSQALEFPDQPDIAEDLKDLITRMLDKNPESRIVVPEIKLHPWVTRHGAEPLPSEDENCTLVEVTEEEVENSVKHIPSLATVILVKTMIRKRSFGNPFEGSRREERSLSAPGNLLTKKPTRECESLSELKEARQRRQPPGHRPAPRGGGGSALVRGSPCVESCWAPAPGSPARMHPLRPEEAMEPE

[25] = system: MCF7; assay: Cell cycle arrest in human MCF7 cells assessed as concomitant increase in cells at G2/M phase at 1 to 10 umol/L after 24 hrs by propidium iodide staining based flow cytometric analysis; format: functional
[26] = Cmax in mouse at 10 mg/kg, ip; format: ADME, organism-based; set-up: dose 10 mg/kg, route intraperitoneal; conditions: in vivo; summary of the method: as §1
[27] = target: MAP kinase-interacting serine/threonine-protein kinase 2 (Homo sapiens) (UniProt Q9HBH9); assay: Inhibition of MNK2 assessed as residual enzyme activity at 10 uM
Chain of MAP kinase-interacting serine/threonine-protein kinase 2 (Homo sapiens) (Q9HBH9 whole entry, looked up): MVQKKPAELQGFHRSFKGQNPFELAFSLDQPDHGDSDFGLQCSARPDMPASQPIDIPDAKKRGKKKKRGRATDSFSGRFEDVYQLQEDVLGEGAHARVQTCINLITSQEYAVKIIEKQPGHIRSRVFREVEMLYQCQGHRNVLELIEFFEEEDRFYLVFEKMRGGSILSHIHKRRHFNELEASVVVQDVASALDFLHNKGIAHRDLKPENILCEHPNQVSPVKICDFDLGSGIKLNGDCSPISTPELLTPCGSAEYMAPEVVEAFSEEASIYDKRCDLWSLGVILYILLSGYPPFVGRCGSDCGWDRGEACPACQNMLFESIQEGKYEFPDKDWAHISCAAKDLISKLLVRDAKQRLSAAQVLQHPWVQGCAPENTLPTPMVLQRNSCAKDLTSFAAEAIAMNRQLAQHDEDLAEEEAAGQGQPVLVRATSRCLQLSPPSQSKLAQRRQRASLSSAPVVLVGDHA

[28] = system: Mus musculus; assay: Inhibition of cyclin-dependent kinase substrate RB phosphorylation in nude BALB/c mouse PBMC at 75 to 100 mg/kg, po measured after 24 hrs by immunostaining and flow cytometric analysis; format: organism-based; set-up: dose 75-100 mg/kg, route oral; conditions: in vivo
Summary of the method: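 Seven-week-old female nu/nu-BALB/c nude mice got a single oral gavage (vehicle 28% PEG300/5% dimethylacetamide/10% HPB cyclodextrin in water). Blood was taken by cardiac puncture at 6 h or 24 h, red cells were lysed, and PBMC were fixed and permeabilized. Cells were stained with Rb, Rb pThr821, PolII or PolII pSer2 antibodies plus an Alexa488 secondary, then read by flow cytometry; n=4 (n=3 at 100 mg/kg).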

[29] = system: MDA-MB-231; assay: Antiproliferative activity against human MDA-MB-231 cells after 72 hrs by sulforhodamine B assay; format: functional; conditions: MDA-MB-231, 72 h; summary of the method: as §3

`CC(C)c1cnn2c(NCc3ccccc3)cc(N[C@@H](CO)[C@H](O)CO)nc12` gave an Activity [1] of 120%, an AUC [2] of 32100 ng·h/mL and an Activity [3] of 98%. For the same molecule, the “inhibition (INH)” value [4] was “Active”, the inhibition in vivo at 25 mg/kg [5] was 25% and the Activity [6] was “Active”. For the same molecule, the inhibition [7] was “inactive”, the Activity [8] was “Active” and the inhibition [9] was less than 50%. The Activity [10] was 26%, the Activity [11] was 77% and the inhibition [12] was “Active”. It also gave a GI50 [13] of 0.1 µM, an IC50 [14] of 0.03 µM and an Activity [15] of 65%. The clearance [16] was 5 mL/min/kg, the inhibition [17] was “inactive” and the Activity [18] was 42%. It also gave a GI50 [19] of 0.25 µM, an Activity [20] of 89% and a GI50 [21] of 0.3 µM. The Activity [22] was 116%, the Activity [23] was 88% and the inhibition [24] was less than 50%. The Activity [25] was “Active”, the Cmax [26] was 5600 ng/mL and the Activity [27] was 136%. The “inhibition (INH)” value [28] was “Not Active” and the GI50 [29] was 0.3 µM.
